According to ChEMBL document CHEMBL1155412, “Novel powerful water-soluble lipid immunoadjuvants inducing mouse dendritic cell maturation and B cell proliferation using TLR2 pathway” (Bioorg Med Chem Lett, 2010):
The source made the active and inactive calls. The rule behind the calls is not given here.

Columns and labels:
[1] = target: Toll-like receptor 2 (Mus musculus) (UniProt Q9QUN7); experiment: Induction of TLR2-mediated mouse D1 dendritic cells maturation assessed as expression of CD54 and CD86 activation markers at 0.5 ug/ml to 5 ug/ml after 24 hrs by flow cytometry in the presence of polymyxin B; assay type: cell-based
[2] = target: Toll-like receptor 2 (Mus musculus) (UniProt Q9QUN7); experiment: Induction of TLR2-mediated mouse spleen B cells proliferation assessed as [3H]thymidin uptake at 0.02 ug/ml after 72 hrs
In short: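 Purified mouse spleen B cells cultured with analogs at indicated concentrations for 72 h; proliferation by [3H]-thymidine uptake. Stimulation index = mean cpm stimulated / mean cpm unstimulated; mean SI ± SD of three independent experiments, each in triplicate.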

[3] = target: Toll-like receptor 2 (Mus musculus) (UniProt Q9QUN7); experiment: Induction of TLR2-mediated mouse spleen B cells proliferation assessed as [3H]thymidin uptake at 0.16 ug/ml after 72 hrs in the presence of antagonist anti-TLR2 antibody treated 25 mins after anti-TLR2 antibody challenge; assay type: functional, tissue-based
[4] = target: Toll-like receptor 2 (Mus musculus) (UniProt Q9QUN7); experiment: Induction of TLR2-mediated mouse D1 dendritic cells maturation assessed as expression of CD54 and CD86 activation markers at 0.5 ug/ml after 24 hrs by flow cytometry in the presence of antagonist anti-TLR2 antibody treated 25 mins after anti-TLR2 antibody challenge

Sequence of Toll-like receptor 2 (Mus musculus) (Q9QUN7 whole entry): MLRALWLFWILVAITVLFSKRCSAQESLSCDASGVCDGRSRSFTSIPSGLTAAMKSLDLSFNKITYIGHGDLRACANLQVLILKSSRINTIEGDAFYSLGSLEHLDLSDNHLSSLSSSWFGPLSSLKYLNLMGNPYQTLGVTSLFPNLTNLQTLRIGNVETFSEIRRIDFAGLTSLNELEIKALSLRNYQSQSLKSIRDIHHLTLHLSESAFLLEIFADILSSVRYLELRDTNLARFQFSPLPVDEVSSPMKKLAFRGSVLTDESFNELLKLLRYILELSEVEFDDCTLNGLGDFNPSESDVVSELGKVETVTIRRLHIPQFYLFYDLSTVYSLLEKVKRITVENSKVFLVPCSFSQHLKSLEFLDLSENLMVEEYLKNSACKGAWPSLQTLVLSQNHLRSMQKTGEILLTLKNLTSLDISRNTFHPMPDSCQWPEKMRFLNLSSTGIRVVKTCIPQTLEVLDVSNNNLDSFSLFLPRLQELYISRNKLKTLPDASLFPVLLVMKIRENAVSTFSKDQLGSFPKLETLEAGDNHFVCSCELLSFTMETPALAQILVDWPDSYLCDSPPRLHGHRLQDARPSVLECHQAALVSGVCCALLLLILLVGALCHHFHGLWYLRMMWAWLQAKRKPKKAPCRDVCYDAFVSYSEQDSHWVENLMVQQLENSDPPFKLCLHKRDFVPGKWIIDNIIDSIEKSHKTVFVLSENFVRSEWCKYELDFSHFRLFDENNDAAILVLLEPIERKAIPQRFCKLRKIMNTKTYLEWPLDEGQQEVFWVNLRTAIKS

Activity [1] | Activity [2] | Activity [3] | Activity [4] | SMILES
Active | Active | inactive | inactive | CCCCCCCCCCCCCCCC(=O)OC[C@H](CSC[C@H](N)C(=O)N[C@@H](C)C(=O)NCC(=O)NCCOCCOCCOCCOCCOCCOCCOCCOCCOCCOCCOCCOCCOCCOCCOCCOCCOCCOCCOCCOCCOCCOCCOCCOCCOCCOCCOCCOCCOCCOCCOCCOCCOCCOCCOCCOCCOCCOCCOCCOCCOCCOCCOCCOCCOC)OC(=O)CCCCCCCCCCCCCCC
Active | Active | inactive | inactive | CCCCCCCCCCCCCCCC(=O)OC[C@H](CSC[C@H](NC(=O)COCCOCCOCCOCCOCCOCCOCCOCCOCCOCCOCCOCCOCCOCCOCCOCCOCCOCCOCCOCCOCCOCCOCCOCCOCCOCCOCCOCCOCCOCCOCCOCCOCCOCCOCCOCCOCCOCCOCCOCCOCCOCCOCCOCCOC)C(=O)N[C@@H](C)C(=O)NCC(=O)O)OC(=O)CCCCCCCCCCCCCCC
Active | Active | inactive | inactive | CCCCCCCCCCCCCCCC(=O)OC[C@H](CSC[C@H](N)C(=O)N[C@@H](C)C(=O)NCC(=O)NCCSSCCNC(=O)CNC(=O)OCCOCCOCCOCCOCCOCCOCCOCCOCCOCCOCCOCCOCCOCCOCCOCCOCCOCCOCCOCCOCCOCCOCCOCCOCCOCCOCCOCCOCCOCCOCCOCCOCCOCCOCCOCCOCCOCCOCCOCCOCCOCCOCCOCCO)OC(=O)CCCCCCCCCCCCCCC
Active | Active | inactive | inactive | CCCCCCCCCCCCCCCC(=O)N[C@@H](CSC[C@@H](COC(=O)CCCCCCCCCCCCCCC)OC(=O)CCCCCCCCCCCCCCC)C(=O)N[C@@H](C)C(=O)NCC(=O)NCCOCCOCCOCCOCCOCCOCCOCCOCCOCCOCCOCCOCCOCCOCCOCCOCCOCCOCCOCCOCCOCCOCCOCCOCCOCCOCCOCCOCCOCCOCCOCCOCCOCCOCCOCCOCCOCCOCCOCCOCCOCCOCCOCCOCCOC
